Screens deposited in PubChem BioAssay by Johns Hopkins Ion Channel Center.
MrgX1 antag = blocks BAM8-22 activation of human MrgX1 receptor; B-score at 10 µM; 310,000 tested, 1.3% active; MRGX1-HEK293 calcium flux, Fluo-4, BAM8-22 antagonism; active compounds read low;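 active means calcium-response B-score plate-corrected more than 3 library SD below zero, starting fluorescence within 5 deviations, no agonist response on first addition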;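 further: peak minus trough fluorescence over baseline after final BAM8-22 challenge near maximal dose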
Target sequence (Q96LB2 whole entry, looked up): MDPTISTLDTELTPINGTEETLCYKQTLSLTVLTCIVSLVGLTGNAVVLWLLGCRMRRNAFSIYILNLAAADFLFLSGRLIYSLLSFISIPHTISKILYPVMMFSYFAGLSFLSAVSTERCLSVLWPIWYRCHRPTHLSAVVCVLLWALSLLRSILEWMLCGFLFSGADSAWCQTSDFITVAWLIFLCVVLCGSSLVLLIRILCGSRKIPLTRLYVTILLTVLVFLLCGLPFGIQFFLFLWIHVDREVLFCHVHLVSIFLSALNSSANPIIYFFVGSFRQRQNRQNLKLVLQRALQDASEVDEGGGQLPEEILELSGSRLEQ
MrgX1 allo act = human MrgX1 positive allosteric modulation, primary screen | Q96LB2 | MrgX1-HEK293, Fluo-4 calcium flux, FDSS; active compounds read high | B-score at 10 µM | 310,000 tested, 0.63% active | AID 588675;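 active means plate-corrected calcium response at least 3 library SD above typical, normal starting fluorescence, not activating the receptor alone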;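 further: compound read alongside a low EC10 to EC30 dose of BAM8-22 agonist; peak minus trough fluorescence over baseline measured at the second addition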
RGS4 block = inhibitors of human RGS4 | B-score at 10 µM | AID 463165 | 310,000 tested, 0.45% active | HEK293 M3R/RGS4 inducible, Fluo-4 calcium flux; active compounds read high; triggered by carbachol at its EC20;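 active means B-score, a plate-corrected calcium signal, over three deviations above library mean, with baseline fluorescence within five deviations of library mean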;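 further: RGS4 expression induced by doxycycline in cells with stable M3 receptor; B-score is computed from the integrated fluorescence ratio over baseline after carbachol; higher B-score means a larger calcium signal and so more RGS4 inhibition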
Target sequence (P49798 whole entry, looked up): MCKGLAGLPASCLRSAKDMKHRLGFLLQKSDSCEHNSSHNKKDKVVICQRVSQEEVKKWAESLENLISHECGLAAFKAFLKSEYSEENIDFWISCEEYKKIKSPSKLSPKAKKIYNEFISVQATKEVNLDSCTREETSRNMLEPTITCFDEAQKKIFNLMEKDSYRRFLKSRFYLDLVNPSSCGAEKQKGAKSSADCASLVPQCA
MrgX1 agonist = human MrgX1 receptor agonism, primary screen; MrgX1-HEK293 cells, Fluo-4 calcium fluorescence, agonist mode; active compounds read high; Q96LB2; AID 588627; 310,000 tested, 0.44% active; B-score at 10 µM;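 active means calcium response B-score plate-corrected fluorescence ratio at least 3 library SD, with starting fluorescence B-score inside 5 SD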
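System: HEK293 cells stably expressing human MrgX1 receptor; Dosing: test compound in the initial addition of three; Schedule: overnight plating, then 30 min 37 °C plus 30 min room-temperature dye loading; Detection: kinetic calcium dye fluorescence, Fluo-4 NW; Controls: per-plate positive and negative controls for Z′ factor.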
RGS4 pot = potentiators or activators of RGS4; HEK293 M3R/inducible RGS4, carbachol calcium flux Fluo4; active compounds read low; B-score at 10 µM; 310,000 tested, 0.92% active;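 active means B-score of the integrated calcium signal more than 4 SD below the library mean, with starting fluorescence not abnormally high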;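 further: negative B-score means reduced calcium response which marks RGS4 activation or potentiation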
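Also added: carbachol at ECmax as muscarinic agonist stimulus; Assay system: HEK293 cells with stable M3R and inducible RGS4; Timing: overnight RGS4 induction, 30 min dye load 37 °C, 20 min compound RT; Measured by: Fluo4-AM (2 µM) calcium-flux fluorescence, kinetic read.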
A number is an active result; – = inactive; · = no result given. An excerpt weighted towards active compounds, which were near 3.5% of everything screened.

SMILES	MrgX1 antag	MrgX1 allo act	RGS4 block	MrgX1 agonist	RGS4 pot
Cc1cccc(C(=O)NN2C(=O)C3C(c4ccccc4)C=CC(c4ccccc4)C3C2=O)c1 (configuration not stated)	–	–	–	–	-7.09
CC(=O)Nc1ccc(S(=O)(=O)NCCC(=O)OCC(=O)NNC(=O)c2ccccc2)cc1	–	–	–	–	–
CC(c1ccccc1)N1C(=O)c2ccc(C(=O)Nc3ccc(Br)cc3C(=O)O)cc2C1=O (configuration not stated)	-11	–	–	–	–
CCC1=NN2C(=N)/C(=C/c3ccc(OS(=O)(=O)c4ccccc4)cc3)C(=O)N=C2S1	–	–	–	39	–
CCOC(=O)c1c(C)[nH]c(C(=O)/C(C#N)=C/c2ccc(OCC)cc2)c1C	–	–	–	–	-7.6
Oc1ccc(N=C/C=C/c2ccc(Br)cc2)cc1-c1nc2ccccc2s1	–	–	6.2	–	–
CSc1nc2ccc(S(=O)(=O)N(C)C)cc2s1	–	–	–	–	–
CC[C@H]1OC(=O)[C@H](C)[C@@H](O[C@H]2C[C@@](C)(OC)[C@@H](O)[C@H](C)O2)[C@H](C)[C@@H](O[C@@H]2O[C@H](C)C[C@H](N(C)C)[C@H]2O)[C@](C)(O)C[C@@H](C)C(=O)[C@H](C)[C@@H](O)[C@]1(C)O	–	–	–	–	–
COc1cccc(CC(CC(=O)O)C(=O)Nc2cc(C)ccc2C)c1 (configuration not stated)	–	–	–	–	–
COc1cccc(CNc2ncnc3cc(OC)c(OC)cc23)c1	–	–	–	–	–
O=C(O)Cc1sc(N/N=C\c2ccncc2)nc1-c1ccccc1	-5.8	–	–	–	–
CCC1(C)Cc2ccccc2-c2nc(NCCCO)n(C)c(=O)c21 (configuration not stated)	–	–	–	–	–
Cc1cccc[n+]1C1C(c2ccccc2)C(C#N)=C(C(=C=[N-])C#N)NC1(O)C1CC1 (configuration not stated)	–	–	–	42.8	–
C/C(=N\NC(=O)c1nc2ccccn2c1C)c1cc2ccccc2o1	–	–	–	–	–
Cc1ccc(C(=O)C[n+]2cc(Br)cc(Br)c2)cc1	–	15	–	–	–
CN(C)c1nc(-c2cn(CCC#N)c3ccccc23)cs1	–	–	–	–	–
CC(=O)N1C(O)CC(C)N1c1ccccc1 (configuration not stated)	–	–	–	–	–
COc1ccc(OC)c(/C=C2\Oc3cc(OCC(=O)N4CCC[C@H]4C(=O)O)ccc3C2=O)c1	–	–	–	31	–
Cc1ccc(S(=O)(=O)N2[C@@H](c3ccccc3F)C(C(=O)O)=CC[C@H]2c2ccc(Cl)c(Cl)c2)cc1	–	12	·	–	·
CSc1nc2sc3c(c2c(=O)n1C1CCCCC1)CCN(C)C3	–	–	–	–	–
CS(=O)Cc1cc(Sc2ccccc2)nc(-c2ccncc2)n1 (configuration not stated)	–	–	–	–	–
COCc1cc(Sc2c(Cl)cccc2Cl)nc(-c2ccccc2)n1	–	9.3	–	–	–
COCCCn1c(SCC(=O)OC2CCCCC2)nnc1-c1cccs1	-5.8	–	–	–	–
CC(C)Oc1ccc(C(=O)NC2(C(F)(F)F)NC(=O)N(CCCc3ccccc3)C2=O)cc1 (configuration not stated)	–	–	–	–	-7.1
CCCn1nnnc1SCC(=O)NCc1ccccc1	–	–	–	–	–
SMILES	MrgX1 antag	MrgX1 allo act	RGS4 block	MrgX1 agonist	RGS4 pot
COc1ccc(/C=N/NC(=S)Nc2ccccc2[N+](=O)[O-])cc1O	–	6.8	–	–	–
CN1/C(=C/C2CC(=O)N(c3cccc4ccccc34)C2=O)C(C)(C)c2ccccc21 (configuration not stated)	–	–	–	–	–
CC(=O)OCCCN(C)CC/C=C1/c2ccccc2CSc2ccccc21	–	–	–	–	-7.9
O=C(CSc1nc2ccccc2[nH]1)Nc1ccc(F)cc1	–	–	–	–	–
Cc1cccc(N(CC(O)CON=C2c3ccccc3-c3ccccc32)S(C)(=O)=O)c1 (configuration not stated)	-4.9	–	–	–	–
O=C1/C(=C\c2ccncc2)CCc2ccccc21	–	–	–	–	–
COc1ccc(CNC(=O)CS(=O)(=O)Cc2nc(-c3cccc(OC)c3)oc2C)cc1	–	–	–	–	–
CC12COC3(C(=O)Nc4cccnc4)CC1CCC32C (configuration not stated)	–	–	–	–	–
O=C(Nc1ccccc1)c1cc2ccccc2c(=O)s1	-7.8	–	–	–	–
CCC(Sc1ncccc1C(=O)O)C(=O)N1CCCC1 (configuration not stated)	–	–	–	–	–
CCOc1ccc(S(=O)(=O)N2CCN(C(=O)Cc3ccc(S(=O)(=O)N4CCOCC4)s3)CC2)cc1	–	–	–	–	-7.27
OCCNc1c2ccccc2nc2c(F)c(F)c(F)c(F)c12	-8	–	–	–	–
Cc1nc2c3ccccc3n(Cc3ccccc3F)c2s1	–	–	–	–	–
Oc1ccc(Cl)cc1C1=NNC(c2cccs2)C1 (configuration not stated)	-5.6	–	–	–	–
